According to ChEMBL document CHEMBL1126568, “Nucleosides and nucleotides. 122. 2'-C-cyano-2'-deoxy-1-beta-D-arabinofuranosylcytosine and its derivatives. A new class of nucleoside with a broad antitumor spectrum” (J Med Chem, 1993):
pIC50: −log10 of the molar value.

Legend:
MCF7 = test: Tested in vitro against MCF-7 human breast adenocarcinoma; type: functional, cell-based
How it was run: (§1)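 MTT growth assay: 2 × 10³ cells/well exposed to compound or left untreated for 72 h. MTT then added for 4 h more; formazan dissolved in DMSO and OD read at 540 nm. % inhibition = [1 − OD sample/OD control] × 100. IC₅₀ (μM) is the concentration giving 50% growth inhibition. Single-concentration inhibition measured at 100 μg/mL.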

[1] = Tested in vitro inhibitory activity against human oral epidermoid carcinoma KB cells; type: functional, cell-based; how it was run: as §1
Mus musculus [2] = test: Percent treated was determined after administration at 300 mg/kg orally; type: functional; details: route oral
How it was run: (§2)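 Female BDF₁ mice bearing subcutaneous M5076 (10⁶ cells, axillary). Oral dosing in saline or 5% DMA/0.5% CMC on days 1, 4, 7, 10, 13 and 16. Groups of six (three at 400 mg/kg), nine untreated controls. T/C (%) = median survival day of treated/median survival day of untreated controls × 100; 60-day survivors also recorded.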

OST = test: Tested in vitro against OST human osteosarcoma; type: functional, cell-based; how it was run: as §1
PC-13 = test: Tested in vitro against PC-13 human lung large cell carcinoma; type: functional, cell-based; how it was run: as §1
[3] = tested on: KATO III stomach cancer cell line; test: Tested in vitro against KATO-III human stomach adenocarcinoma; type: functional, cell-based; how it was run: as §1
MKN-45 = test: Tested in vitro against MKN-45 human stomach adenocarcinoma; type: functional, cell-based; details: MKN-45, Stomach; how it was run: as §1
Mus musculus [4] = test: Percent inhibition against M5076 mouse reticulum cell sarcoma after administration at 400 mg/kg orally on day 20; type: functional; details: M5076, 480 h, route oral
How it was run: (§3)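 M5076 cells (10⁶ viable, counted by Trypan blue exclusion) implanted subcutaneously into the axillary region of female BDF₁ mice. Drug given orally on days 1, 4, 7, 10, 13 and 16 after inoculation, in saline or in 5% dimethylacetamide/0.5% carboxymethyl cellulose. Six mice per group (three at 400 mg/kg); untreated controls, nine mice. Tumor volume = 0.5 × length × width²; inhibition (%) = (1 − Vt/Vc) × 100 on day 20.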

Mus musculus [5] = test: Tested for 60-day survivors after administration at 400 mg/kg orally in M5076 mouse reticulum cell sarcoma; type: functional; details: route oral
How it was run: (§4)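 Female BD2F1 mice were implanted s.c. with 1 × 10^6 M5076 cells and dosed orally on days 1, 4, 7, 10, 13 and 16. Vehicle was saline or 5% DMA in 0.5% CMC. Groups had six mice (three at 400 mg/kg), with nine untreated controls. The number of mice alive at 60 days was counted.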

HOS-TE85 = test: Tested in vitro against MNNG/HOS cell line human osteosarcoma; type: functional, cell-based; how it was run: as §1
Mus musculus [6] = test: Tested for 60-day survivors after administration at 200 mg/kg orally in M5076 mouse reticulum cell sarcoma; type: functional; details: route oral; how it was run: as §4
Mus musculus [7] = test: Weight change in M5076 mouse reticulum cell sarcoma after administration at 100 mg/kg orally; type: functional; details: route oral
How it was run: (§5)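 Female BDF₁ mice with subcutaneous axillary M5076 (10⁶ cells), oral dosing on days 1, 4, 7, 10, 13 and 16 in saline or 5% DMA/0.5% CMC. Body weight change (g) = mean weight on day 20 minus mean weight on day 1.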

Mus musculus [8] = test: Tested for 60-day survivors after administration at 300 mg/kg orally in M5076 mouse reticulum cell sarcoma; type: functional; details: route oral; how it was run: as §4
QG-95 = test: Tested in vitro against QG-95 human squamous cell carcinoma; type: functional, cell-based; how it was run: as §1
Mus musculus [9] = test: Weight change in M5076 mouse reticulum cell sarcoma after administration at 300 mg/kg orally; type: functional; details: route oral; how it was run: as §5
Mus musculus [10] = test: Weight change in M5076 mouse reticulum cell sarcoma after administration at 200 mg/kg orally; type: functional; details: route oral; how it was run: as §5
PC-8 = test: Tested in vitro against PC-8 human lung adenocarcinoma; type: functional, cell-based; how it was run: as §1
HT-1080 = test: Tested in vitro against HT1080 cell line human fibrosarcoma; type: functional, cell-based; how it was run: as §1
A-375 = test: Tested in vitro against A-375 cell line human melanoma; type: functional, cell-based; how it was run: as §1
Mus musculus [11] = test: Percent treated was determined after administration at 100 mg/kg orally; type: functional; details: route oral; how it was run: as §2
COLO 320 = test: Tested in vitro against colo-320 human colon adenocarcinoma; type: functional, cell-based; details: COLO 320, Colon; how it was run: as §1
SW48 = test: Tested in vitro against SW-48 human colon adenocarcinoma; type: functional, cell-based; how it was run: as §1
PC-9 = test: Tested in vitro against PC-9 human lung adenocarcinoma; type: functional, cell-based; how it was run: as §1
Mus musculus [12] = test: Weight change in M5076 mouse reticulum cell sarcoma after administration at 400 mg/kg orally; type: functional; details: route oral; how it was run: as §5
Mus musculus [13] = test: Percent inhibition against M5076 mouse reticulum cell sarcoma after administration at 300 mg/kg orally on day 20; type: functional; details: M5076, 480 h, route oral; how it was run: as §3
Mus musculus [14] = test: Percent inhibition against M5076 mouse reticulum cell sarcoma after administration at 200 mg/kg orally on day 20; type: functional; details: M5076, 480 h, route oral; how it was run: as §3
ST-KM-1 = test: Tested in vitro against ST-KM human stomach adenocarcinoma; type: functional, cell-based; details: ST-KM-1, Stomach; how it was run: as §1
Mus musculus [15] = test: Percent inhibition against M5076 mouse reticulum cell sarcoma after administration at 100 mg/kg orally on day 20; type: functional; details: M5076, 480 h, route oral; how it was run: as §3
Mus musculus [16] = test: Tested for 60-day survivors after administration at 100 mg/kg orally in M5076 mouse reticulum cell sarcoma; type: functional; details: route oral; how it was run: as §4
L1210 [17] = test: Tested in vitro inhibitory activity against murine leukemia L1210; type: functional, cell-based; details: Mus musculus; how it was run: as §1
Mus musculus [18] = test: Percent treated was determined after administration at 200 mg/kg orally; type: functional; details: route oral; how it was run: as §2
Mus musculus [19] = test: Percent treated was determined after administration at 400 mg/kg orally; type: functional; details: route oral; how it was run: as §2
KKLS = test: Tested in vitro against KKLS human stomach adenocarcinoma; type: functional, cell-based; how it was run: as §1
[20] = Percent inhibition against human oral epidermoid carcinoma KB cells at 100 ug/mL; type: functional; how it was run: as §1
L1210 [21] = test: Percent inhibition against murine leukemia L1210 at 100 ug/mL; type: functional; details: Mus musculus; how it was run: as §1

| pIC50 [1] | pIC50 (L1210 [17]) | SMILES | pIC50 (MCF7) | pIC50 (OST) | pIC50 (PC-13) | pIC50 [3] | pIC50 (MKN-45) | pIC50 (HOS-TE85) | pIC50 (QG-95) | pIC50 (PC-8) | pIC50 (HT-1080) | pIC50 (A-375) | pIC50 (COLO 320) | pIC50 (SW48) | pIC50 (PC-9) | pIC50 (ST-KM-1) | pIC50 (KKLS) | inhibition at 100 µg/mL [20] [%] | other results |
| --- | --- | --- | --- | --- | --- | --- | --- | --- | --- | --- | --- | --- | --- | --- | --- | --- | --- | --- | --- |
| 3.64 | 4.60 | CC(=O)Nc1ccn([C@@H]2O[C@H](CO)[C@@H](O)[C@@H]2C#N)c(=O)n1 | – | – | – | – | – | – | – | – | – | – | – | – | – | – | – | – | – |
| – | 3.58 | N#CC1=C[C@@H](CO)O[C@H]1n1ccc(N)nc1=O | 3.52 | 3.63 | 3.44 | 4.50 | 3.42 | 3.69 | 3.37 | < 3.37 | 3.61 | 3.84 | 3.82 | 3.56 | < 3.37 | 3.46 | < 3.37 | 46.8 | – |
| 4.52 | 4.91 | Cc1cn([C@@H]2O[C@H](CO)C=C2C#N)c(=O)[nH]c1=O | – | – | – | – | – | – | – | – | – | – | – | – | – | – | – | – | – |

More lines, now with the values behind:

| SMILES | pIC50 [1] | pIC50 (L1210 [17]) | pIC50 (MCF7) | pIC50 (OST) | pIC50 (PC-13) | pIC50 [3] | pIC50 (MKN-45) | pIC50 (HOS-TE85) | pIC50 (QG-95) | pIC50 (PC-8) | pIC50 (HT-1080) | pIC50 (A-375) | pIC50 (COLO 320) | pIC50 (SW48) | pIC50 (PC-9) | pIC50 (ST-KM-1) | pIC50 (KKLS) | inhibition at 100 µg/mL [20] [%] | other results |
| --- | --- | --- | --- | --- | --- | --- | --- | --- | --- | --- | --- | --- | --- | --- | --- | --- | --- | --- | --- |
| Cl.N#C[C@H]1[C@H](O)[C@@H](CO)O[C@H]1n1ccc(N)nc1=O | 5.28 | 6.28 | 5.76 | 4.65 | 4.06 | 4.25 | 4.80 | 4.63 | 3.86 | 4.80 | 6.28 | 5.85 | 5.85 | < 3.46 | 4.82 | 5.01 | 3.46 | – | T/C (Mus musculus [2]): 120%; inhibition in vivo at 400 mg/kg (Mus musculus [4]): 99%; Survivors (Mus musculus [5]): 1; Survivors (Mus musculus [6]): 2; Weight change (Mus musculus [7]): 1.7 g; Survivors (Mus musculus [8]): 0; Weight change (Mus musculus [9]): 1 g; Weight change (Mus musculus [10]): 2 g; T/C (Mus musculus [11]): 118%; Weight change (Mus musculus [12]): 1.1 g; inhibition in vivo at 300 mg/kg (Mus musculus [13]): 97%; inhibition in vivo at 200 mg/kg (Mus musculus [14]): 93%; inhibition in vivo at 100 mg/kg (Mus musculus [15]): 79%; Survivors (Mus musculus [16]): 0; T/C (Mus musculus [18]): 136%; T/C (Mus musculus [19]): 133% |
| Cc1cn([C@@H]2O[C@H](CO)C(O)[C@@H]2C#N)c(=O)[nH]c1=O (stereo partly specified) | – | – | – | – | – | – | – | – | – | – | – | – | – | – | – | – | – | -6 | inhibition at 100 µg/mL (L1210 [21]): 6.7% |
